According to ChEMBL document CHEMBL1649494, “Hypersusceptibility to azole antifungals in a clinical isolate of Candida glabrata with reduced aerobic growth” (2009):
≈ marks a conversion by molar mass, not a printed value.

Assays:
Type in all cases: functional
Nakaseomyces glabratus [1] = assay: Antifungal activity against Candida glabrata isolate 21231 by Etest method
Summary of the method: (§1)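 MIC by Etest strips on Casitone agar plates (pH 7.2, chloramphenicol-supplemented), run per manufacturer's recommendations; isolates maintained on YEPD agar by regular passage.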

Nakaseomyces glabratus [2] = assay: Antifungal activity against Candida glabrata isolate 22852 at 10 ug after 48 hrs by disk diffusion method; conditions: isolate 22852, 48 h, read-out: DIZ
Nakaseomyces glabratus [3] = assay: Antifungal activity against Candida glabrata isolate 21231 at 10 ug after 48 hrs by disk diffusion method; conditions: isolate 21231, 48 h, read-out: DIZ
Nakaseomyces glabratus [4] = assay: Antifungal activity against Candida glabrata isolate 22853 at 10 ug after 48 hrs by disk diffusion method; conditions: isolate 22853, 48 h, read-out: DIZ
Nakaseomyces glabratus [5] = assay: Antifungal activity against Candida glabrata isolate 22853 by Etest method; summary of the method: as §1
Nakaseomyces glabratus [6] = assay: Antifungal activity against Candida glabrata isolate 22852 by Etest method; summary of the method: as §1
Nakaseomyces glabratus [7] = assay: Antifungal activity against Candida glabrata isolate 21231 at 15 ug after 48 hrs by disk diffusion method; conditions: isolate 21231, 48 h, read-out: DIZ
Nakaseomyces glabratus [8] = assay: Antifungal activity against Candida glabrata isolate 22853 at 15 ug after 48 hrs by disk diffusion method; conditions: isolate 22853, 48 h, read-out: DIZ
Nakaseomyces glabratus [9] = assay: Antifungal activity against Candida glabrata isolate 22852 at 15 ug after 48 hrs by disk diffusion method; conditions: isolate 22852, 48 h, read-out: DIZ

Row | SMILES | MIC (Nakaseomyces glabratus [1]) [µg/mL] | zone of inhibition at 10 µg/disc (Nakaseomyces glabratus [2]) [mm] | zone of inhibition at 10 µg/disc (Nakaseomyces glabratus [3]) [mm] | zone of inhibition at 10 µg/disc (Nakaseomyces glabratus [4]) [mm] | MIC (Nakaseomyces glabratus [5]) [µg/mL] | MIC (Nakaseomyces glabratus [6]) [µg/mL] | zone of inhibition at 15 µg/disc (Nakaseomyces glabratus [7]) [mm] | zone of inhibition at 15 µg/disc (Nakaseomyces glabratus [8]) [mm] | zone of inhibition at 15 µg/disc (Nakaseomyces glabratus [9]) [mm]
1 | C[C@@H]1[C@H](O)[C@@H](C)/C=C/C=C/C=C/C=C/C=C/C=C/C=C/[C@H](O[C@@H]2O[C@H](C)[C@@H](O)[C@H](N)[C@@H]2O)C[C@@H]2O[C@](O)(C[C@@H](O)C[C@@H](O)[C@H](O)CC[C@@H](O)C[C@@H](O)CC(=O)O[C@H]1C)C[C@H](O)[C@H]2C(=O)O [AMPHOTERICIN B] | 0.047 (≈ 0.0509 µM) | 40 | 27 | 31 | 0.047 (≈ 0.0509 µM) | 0.032 (≈ 0.0346 µM) |  |  | 
2 | Clc1ccccc1C(c1ccccc1)(c1ccccc1)n1ccnc1 [CLOTRIMAZOLE] |  | 50 | 25 | 12 |  |  |  |  | 
3 | Clc1ccc(COC(Cn2ccnc2)c2ccc(Cl)cc2Cl)cc1 (configuration not stated) [ECONAZOLE] |  | 50 | 25 | 13 |  |  |  |  | 
4 | OC(Cn1cncn1)(Cn1cncn1)c1ccc(F)cc1F [FLUCONAZOLE] | 6 (≈ 19.6 µM) |  |  |  | > 256 | 0.94 (≈ 3.07 µM) | 21 | 0 | 50
5 | CC(=O)N1CCN(c2ccc(OCC3COC(Cn4ccnc4)(c4ccc(Cl)cc4Cl)O3)cc2)CC1 (configuration not stated) [KETOCONAZOLE] |  | 50 | 33 | 16 |  |  |  |  | 
6 | Clc1ccc(COC(Cn2ccnc2)c2ccc(Cl)cc2Cl)c(Cl)c1 (configuration not stated) [MICONAZOLE] |  | 35 | 21 | 0 |  |  |  |  | 
7 | C[C@@H](c1ncncc1F)[C@](O)(Cn1cncn1)c1ccc(F)cc1F [VORICONAZOLE] | 0.047 (≈ 0.135 µM) |  |  |  | 4 (≈ 11.5 µM) | 0.003 (≈ 0.00859 µM) |  |  | 
